Source: ChEMBL document CHEMBL1687710, “Heterocyclic compounds that inhibit Rev-RRE function and human immunodeficiency virus type 1 replication” (Antimicrob Agents Chemother, 2008)
Activity calls are given as the source filed them. The calls are words filed in the database; no cut-off is given here.

What was measured:
[1] = system: Human immunodeficiency virus 1; experiment: Antiviral activity against HIV1 NL4-3 infected in human SupT1 cells assessed as inhibition of viral growth at 1 uM after 30 days by p24 ELISA; format: functional, organism-based; conditions: SUP-T1
Outline: (§1)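 SupT1 cells (5 × 10^6) were Polybrene-treated and infected with NL4-3 (50 ng p24 equivalents), then washed. They were cultured in RPMI/10% FCS with compound at fixed levels (0.8 and 8 μM, or 1 and 10 μM) or none. Cultures were split every 3 days with fresh compound-containing medium for 30–31 days. Supernatant p24 was measured by ELISA.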

HEK-293T = experiment: Inhibition of HIV1 Rev-Rev response element-mediated p24 antigen production expressed in human HEK 293T cells after 72 hrs; conditions: Human immunodeficiency virus 1
[2] = as above; conditions: Human immunodeficiency virus 1, HEK-293T
[3] = system: Human immunodeficiency virus 1; experiment: Antiviral activity against HIV1 Brazilian isolate 93BR021 infected in PHA-stimulated human PBMC assessed as inhibition of viral replication after 7 days; format: functional, organism-based; conditions: Human immunodeficiency virus 1, Brazilian isolate 93BR021, 168 h
Outline: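 PHA-stimulated (4 μg/ml, 48–72 h) PBMCs pooled from at least two donors, kept in 20 U/ml IL-2, 5 × 10^4 cells/well. Infected with primary isolate 93BR021 (CCR5-tropic, subtype B) at MOI ≈0.1 with nine compound concentrations, triplicate wells, for 7 days. Supernatant reverse transcriptase activity was read, then cell MTS toxicity. EC50 was interpolated between bracketing points.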

[4] = system: Human immunodeficiency virus 1; experiment: Antiviral activity against HIV1 infected in TNFalpha-stimulated human U1 cells assessed as inhibition of Pr55gag synthesis at 10 uM after 24 hrs by Western blotting; format: functional, organism-based
Outline: (§2)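 U1 cells carrying integrated provirus were induced with TNF-α and given compound (5 or 10 μM). After 24 h, cells were harvested and analysed by Western blot for p24, Pr55gag and Nef using p24- and Nef-specific monoclonal antibodies.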

[5] = system: Human immunodeficiency virus 1; experiment: Antiviral activity against HIV1 NL4-3 infected in human SupT1 cells assessed as inhibition of viral growth at 10 uM after 30 days by p24 ELISA; format: functional, organism-based; conditions: SUP-T1; outline: as §1
[6] = Inhibition of HIV1 Rev expressed in human HeLa cells co-expressing renilla luciferase reporter gene assessed as inhibition of renilla luciferase expression after 24 hrs; format: cell-based; conditions: Human immunodeficiency virus 1, HeLa
Outline: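 HeLa line with stably integrated Rev-dependent Renilla luciferase reporter (CMV promoter) plus bicistronic firefly luciferase/HIV-1 IIIB rev construct under Tet-Off; doxycycline withdrawn to induce Rev and both luciferases while compound added at various concentrations.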

[7] = Inhibition of HIV1 Rev expressed in african green monkey 5BD.1 cells assessed as inhibition of p24 antigen treated for 16 hrs after washout with medium again readded for 24 hrs by ELISA
[8] = system: Human immunodeficiency virus 1; experiment: Inhibition of HIV1 Rev-radiolabeled Rev response element interaction at up to 100 uM after 10 mins by electrophoretic mobility shift assay
Outline: (§3)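 A 234-bp RRE RNA was transcribed with [32P]UTP and T7 polymerase, then refolded (80°C 3 min, slow cooling). RRE (0.5 ng) was incubated with bacterial Rev (38 ng) in HEPES-KOH pH 7.8, 200 mM KCl, 4 mM MgCl2, glycerol with compound (up to 100 μM) on ice for 10 min. Complexes were resolved by PAGE and read by phosphorimager.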

[9] = system: Human immunodeficiency virus 1; experiment: Antiviral activity against HIV1 NL4-3 infected in human 293T cells assessed as inhibition of Nef synthesis at 10 uM after 24 hrs by Western blotting
[10] = system: Human immunodeficiency virus 1; experiment: Antiviral activity against HIV1 infected in TNFalpha-stimulated human U1 cells assessed as inhibition of viral replication after 72 hrs; format: functional, organism-based; conditions: for EC50: Human immunodeficiency virus 1, U1, 72 h
Outline: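 U1 cells (50,000/ml, RPMI/10% FCS) were induced with 5 ng/ml TNF-α and given compound at the same time over a six-point range from 0 to 11.9 or 25.1 μM, for 3 days. Supernatant reverse transcriptase activity was read. Cell toxicity was by MTS reduction (formazan at 492 nm) relative to untreated cells. Values were interpolated between bracketing points.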

[11] = system: Human immunodeficiency virus 1; experiment: Antiviral activity against HIV1 NL4-3 infected in human 293T cells assessed as inhibition of p24 synthesis at 10 uM after 24 hrs by Western blotting
[12] = system: Human immunodeficiency virus 1; experiment: Antiviral activity against HIV1 infected in TNFalpha-stimulated human U1 cells assessed as inhibition of p24 synthesis at 10 uM after 24 hrs by Western blotting; format: functional, organism-based; outline: as §2
[13] = Cytotoxicity against human MT4 cells after 5 days by MTS assay; format: cell-based; conditions: read-out: TC50
Outline: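 MT-4 T cells were incubated with compound for 5 days. Toxicity was by MTS tetrazolium reduction, with formazan absorbance at 492 nm compared with cells given no compound.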

[14] = Inhibition of Mason-Pfizer monkey virus […]constitutive transport element-mediated p24 antigen production expressed in human HEK 293T cells after 72 hrs
[15] = system: Human immunodeficiency virus 1; experiment: Antiviral activity against HIV1 infected in TNFalpha-stimulated human U1 cells assessed as inhibition of Nef synthesis at 10 uM after 24 hrs by Western blotting; format: functional, organism-based; outline: as §2
[16] = Cytotoxicity against african green monkey 5BD.1 cells after 2 days by MTS assay; format: cell-based; conditions: chlorocebus aethiops, read-out: TC50
Outline: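 5BD.1 cells (COS-derived, Rev-dependent Gag-Pol particle producers; 20,000/well) were given compound at 0.1–30 μM for 16 h, then refreshed with compound for 24 h more. Cells were collected at 40 h for the MTS proliferation assay, with formazan read at 492 nm versus untreated cells. TC50 was by curve fit.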

HeLa = experiment: Inhibition of HIV1 Rev expressed in human HeLa cells co-expressing firefly luciferase reporter gene assessed as inhibition of firefly luciferase expression after 24 hrs; format: cell-based; conditions: Human immunodeficiency virus 1
Outline: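 HeLa line with an integrated Rev-dependent Renilla luciferase reporter, plus firefly luciferase and HIV-1 IIIB Rev under Tet-Off control. Doxycycline was removed to induce expression alongside compound at various concentrations. Cells were plated at 2 × 10^4/well in triplicate.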

[17] = system: Human immunodeficiency virus 1; experiment: Inhibition of HIV1 Rev-radiolabeled Rev response element interaction after 10 mins by electrophoretic mobility shift assay; outline: as §3
[18] = system: Human immunodeficiency virus 1; experiment: Antiviral activity against HIV1 infected in TNFalpha-stimulated human U1 cells assessed as inhibition of Pr55gag synthesis at 5 uM after 24 hrs by Western blotting; format: functional, organism-based; outline: as §2
[19] = system: Human immunodeficiency virus 1; experiment: Antiviral activity against HIV1 NL4-3 infected in human 293T cells assessed as inhibition of Nef synthesis at 8 uM after 24 hrs by Western blotting
[20] = system: Human immunodeficiency virus 1; experiment: Antiviral activity against HIV1 NL4-3 infected in human SupT1 cells assessed as inhibition of viral growth at 8 uM after 30 days by p24 ELISA; format: functional, organism-based; conditions: SUP-T1; outline: as §1
U1 = experiment: Cytotoxicity against human U1 cells after 3 days by MTS assay; format: cell-based; conditions: u1, 72 h
[21] = system: Human immunodeficiency virus 1; experiment: Antiviral activity against HIV1 NL4-3 infected in human 293T cells assessed as inhibition of p24 synthesis at 8 uM after 24 hrs by Western blotting
[22] = system: Human immunodeficiency virus 1; experiment: Antiviral activity against HIV1 infected in TNFalpha-stimulated human U1 cells assessed as inhibition of p24 synthesis at 5 uM after 24 hrs by Western blotting; format: functional, organism-based; outline: as §2
[23] = system: Human immunodeficiency virus 1; experiment: Antiviral activity against HIV1 NL4-3 infected in human SupT1 cells assessed as inhibition of viral growth at 0.8 uM after 30 days by p24 ELISA; format: functional, organism-based; conditions: SUP-T1; outline: as §1
[24] = system: Human immunodeficiency virus 1; experiment: Antiviral activity against HIV1 infected in TNFalpha-stimulated human U1 cells assessed as inhibition of Nef synthesis at 5 uM after 24 hrs by Western blotting; format: functional, organism-based; outline: as §2

CCc1c(C)nc2sc(C(N)=O)c(N)c2c1C
Activity [1]: Active
inhibition (HEK-293T): Dose-dependent effect
EC50 [2]: 3.8 µM
EC50 [3]: 0.29 µM
Activity [4]: Active
Activity [5]: Active
EC50 [6]: 1.07 µM
EC50 [7]: 0.9 µM
inhibition [8]: inactive
Activity [9]: inactive
Activity [10]: Dose-dependent effect
EC50 [10]: 0.4 µM
Activity [11]: Active
Activity [12]: Active
CC50 at 120 h [13]: 32 µM
EC50 [14]: > 15 µM
Activity [15]: inactive
CC50 at 48 h [16]: > 30 µM
TC50 (HeLa): > 37.6 µM

NC[C@@H]1O[C@H](O[C@H]2[C@@H](O)[C@H](O[C@@H]3[C@@H](O)[C@H](N)C[C@H](N)[C@H]3O[C@H]3O[C@H](CN)[C@@H](O)[C@H](O)[C@H]3N)O[C@@H]2CO)[C@H](N)[C@@H](O)[C@@H]1O
inhibition [17]: Active

CCOC(=O)c1c(N)ncn1-c1ccccc1
EC50 [6]: 11 µM
EC50 [7]: 30 µM
CC50 at 120 h [13]: > 100 µM
CC50 at 48 h [16]: > 30 µM
TC50 (HeLa): 33 µM

COC(=O)c1c(N)ncn1-c1ccc(C)cc1
EC50 [6]: 11.2 µM
EC50 [7]: 22 µM
CC50 at 120 h [13]: > 100 µM
CC50 at 48 h [16]: > 30 µM
TC50 (HeLa): > 41.8 µM

COc1cccc(NC(=O)c2cc(Cl)nnc2Cl)c1
EC50 [6]: 8 µM
EC50 [7]: 4.9 µM
CC50 at 120 h [13]: 50 µM
CC50 at 48 h [16]: > 30 µM
TC50 (HeLa): 18.5 µM

Cc1cn([C@H]2C[C@H](N=[N+]=[N-])[C@@H](CO)O2)c(=O)[nH]c1=O [ZIDOVUDINE]
EC50 [3]: 2.47 µM

CCc1c(C(=O)Nc2ccccc2)c(C)nc2sc(C(N)=O)c(N)c12
EC50 [6]: 2.42 µM
EC50 [7]: 3 µM
CC50 at 120 h [13]: > 100 µM
CC50 at 48 h [16]: > 30 µM
TC50 (HeLa): 7.91 µM

CCC(=C/[C@H](C)C/C=C/C(C)=C/[C@@H](C)C(=O)[C@@H](C)[C@H](O)[C@@H](C)C/C(C)=C/C(=O)O)/C=C/[C@@H]1OC(=O)C=C[C@@H]1C [LEPTOMYCIN B]
EC50 [6]: 0.00822 µM
TC50 (HeLa): 0.02 µM

CC(=O)Nc1cccc2n[se]nc12
EC50 [6]: 8.99 µM
EC50 [7]: 10 µM
CC50 at 120 h [13]: > 100 µM
CC50 at 48 h [16]: > 30 µM
TC50 (HeLa): 51.6 µM

CS(=O)(=O)c1ncc(-c2ccc(Br)cc2)cn1
EC50 [6]: 7.48 µM
EC50 [7]: 0.2 µM
CC50 at 120 h [13]: 10 µM
CC50 at 48 h [16]: > 30 µM
TC50 (HeLa): 30.9 µM

COc1ccc2nc(C(F)(F)F)c(C#N)c(N)c2c1
inhibition (HEK-293T): Dose-dependent effect
EC50 [2]: 1.9 µM
EC50 [3]: 0.63 µM
EC50 [6]: 2.24 µM
Activity [18]: Active
Activity [19]: inactive
EC50 [7]: 2.5 µM
inhibition [8]: inactive
Activity [10]: Dose-dependent effect
EC50 [10]: < 0.25 µM
Activity [20]: Active
Activity (U1): Toxic
Activity [21]: Active
CC50 at 120 h [13]: 28 µM
EC50 [14]: > 15 µM
Activity [22]: Active
Activity [23]: Active
CC50 at 48 h [16]: > 30 µM
TC50 (HeLa): 17.2 µM
Activity [24]: inactive

COc1ccc2cc3c(N)n[nH]c3nc2c1
EC50 [6]: 0.48 µM
EC50 [7]: 0.9 µM
CC50 at 120 h [13]: 20 µM
CC50 at 48 h [16]: > 30 µM
TC50 (HeLa): 8.41 µM

O=c1c2ccccc2n2nnc3ccc(NCCCN4CCN(CCCNc5ccc6nnn7c8ccccc8c(=O)c5c67)CC4)c1c32 [TEMACRAZINE]
EC50 [10]: 2 µM

Cc1ccc(NC(=O)c2sc(Cl)nc2C(F)(F)F)cc1
EC50 [6]: 9.73 µM
EC50 [7]: 1.9 µM
CC50 at 120 h [13]: 18 µM
CC50 at 48 h [16]: 25 µM
TC50 (HeLa): > 39.5 µM

Fc1ccc(Nc2ncnc3ccccc23)cc1Cl
EC50 [6]: 8.98 µM
EC50 [7]: 3 µM
CC50 at 48 h [16]: > 30 µM
TC50 (HeLa): > 40.8 µM
